Test results published in ChEMBL document CHEMBL1121966, “(2R*,3S*)-1-[125I]Iodo-2,3-bis(4-hydroxyphenyl)pentane ([125I]iodonorhexestrol) and (2R*,3S*)-1-[77Br]Bromo-2,3-bis(4-hydroxyphenyl)pentane ([77Br]bromonorhexestrol), two gamma-emitting estrogens that show receptor-mediated uptake by target tissues in vivo” (1982).

Assays:
Rattus norvegicus [1] = organism: Rattus norvegicus; test: Percent injected dose per gram esophagus at 3h; format: functional
Outline: (§1)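 Dual-label study in immature 25-day female Sprague-Dawley rats (ca. 50 g). Each received 2 μCi [77Br]bromo tracer (≤1.25 pmol/dose) and 2 μCi 16α-[125I]iodoestradiol (2 pmol/dose) by tail or jugular vein, in ethanol diluted with saline/rat serum 1:1. Rats were killed at 3 or 6 h; blood and 11 tissues were weighed and counted. Five rats per time point; mean ± SD.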

Rattus norvegicus [2] = organism: Rattus norvegicus; test: Percent injected dose per gram esophagus at 6 hr; format: functional; outline: as §1
Rattus norvegicus [3] = organism: Rattus norvegicus; test: Percent injected dose per gram kidney at 1 hr; format: functional
Outline: (§2)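 Immature (25-day, ca. 50 g) Sprague-Dawley female rats received an iv injection (jugular or tail vein) of HPLC-purified tracer in ethanol plus 0.9% NaCl/rat serum 1:1. Doses were 2 μCi [125I]iodo tracer (≤15 pmol), or 2 μCi [77Br]bromo tracer (≤1.25 pmol) with 2 μCi 16α-[125I]iodoestradiol. Animals were killed at 1 h; blood and tissues were weighed and γ-counted. Blocking: coinjected unlabeled estradiol, 9 μg (iodo) or 18 μg (bromo). Mean ± SD.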

Rattus norvegicus [4] = organism: Rattus norvegicus; test: Percent injected dose per gram kidney at 1 hr with unlabeled estradiol; format: functional; outline: as §2
Rattus norvegicus [5] = organism: Rattus norvegicus; test: Percent injected dose per gram kidney at 3h; format: functional; outline: as §1
Rattus norvegicus [6] = organism: Rattus norvegicus; test: Percent injected dose per gram liver at 1 hr; format: functional
Outline: (§3)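 Immature (25 day) female Sprague-Dawley rats (ca. 50 g) were dosed iv (jugular or tail vein) in ethanol plus 0.9% NaCl/rat serum (1:1). Doses were 2 μCi of [125I]iodonorhexestrol (≤15 pmol/dose), or 2 μCi each of [77Br]bromonorhexestrol (≤1.25 pmol/dose) and 16α-[125I]iodoestradiol (2 pmol/dose). Rats were killed at 1, 3 or 6 h; blood and tissues were weighed and γ-counted. Thyroid weight assumed 0.005 g/100 g body weight. Mean ± SD.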

Rattus norvegicus [7] = organism: Rattus norvegicus; test: Percent injected dose per gram liver at 1 hr with unlabeled estradiol; format: functional
Outline: (§4)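 Same iv biodistribution in immature female rats, killed at 1 h, with unlabeled estradiol coinjected to block receptor uptake: 9 μg with [125I]iodonorhexestrol (3 rats), 18 μg with the [77Br]bromonorhexestrol/16α-[125I]iodoestradiol pair (5 rats). Tissue and blood radioactivity were counted as % injected dose/g and tissue-to-blood ratio.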

Rattus norvegicus [8] = organism: Rattus norvegicus; test: Percent injected dose per gram liver at 3h; format: functional; outline: as §3
Rattus norvegicus [9] = organism: Rattus norvegicus; test: Percent injected dose per gram liver at 6 hr; format: functional; outline: as §3
Rattus norvegicus [10] = organism: Rattus norvegicus; test: Percent injected dose per gram lung at 1 hr; format: functional; outline: as §3
Rattus norvegicus [11] = organism: Rattus norvegicus; test: Percent injected dose per gram lung at 1 hr with unlabeled estradiol; format: functional; outline: as §4
Rattus norvegicus [12] = organism: Rattus norvegicus; test: Percent injected dose per gram lung at 3h; format: functional; outline: as §3
Rattus norvegicus [13] = organism: Rattus norvegicus; test: Percent injected dose per gram lung at 6 hr; format: functional; outline: as §3
Rattus norvegicus [14] = organism: Rattus norvegicus; test: Percent injected dose per gram spleen at 1 hr; format: functional; outline: as §3
Rattus norvegicus [15] = organism: Rattus norvegicus; test: Percent injected dose per gram spleen at 1 hr with unlabeled estradiol; format: functional; outline: as §4
Rattus norvegicus [16] = organism: Rattus norvegicus; test: Percent injected dose per gram spleen at 3h; format: functional; outline: as §3
Rattus norvegicus [17] = organism: Rattus norvegicus; test: Percent injected dose per gram thyroid at 1 hr; format: functional, Thyroid gland; outline: as §3
Rattus norvegicus [18] = organism: Rattus norvegicus; test: Percent injected dose per gram thyroid at 1 hr with unlabeled estradiol; format: functional, Thyroid gland; outline: as §4
Rattus norvegicus [19] = organism: Rattus norvegicus; test: Percent injected dose per gram thyroid at 3h; format: functional, Thyroid gland; outline: as §3
Rattus norvegicus [20] = organism: Rattus norvegicus; test: Percent injected dose per gram thyroid at 6 hr; format: functional, Thyroid gland; outline: as §3
Rattus norvegicus [21] = organism: Rattus norvegicus; test: Percent injected dose per gram Uterus at 6 hr; format: functional; outline: as §1
Rattus norvegicus [22] = organism: Rattus norvegicus; test: Percent injected dose per gram blood at 1 hr; format: functional; outline: as §2
Rattus norvegicus [23] = organism: Rattus norvegicus; test: Percent injected dose per gram blood at 1 hr with unlabeled estradiol; format: functional; outline: as §2
Rattus norvegicus [24] = organism: Rattus norvegicus; test: Percent injected dose per gram blood at 3h; format: functional; outline: as §1
Rattus norvegicus [25] = organism: Rattus norvegicus; test: Percent injected dose per gram blood at 6 hr; format: functional; outline: as §1
Rattus norvegicus [26] = organism: Rattus norvegicus; test: Percent injected dose per gram esophagus at 1 hr; format: functional; outline: as §2
Rattus norvegicus [27] = organism: Rattus norvegicus; test: Percent injected dose per gram esophagus at 1 hr with unlabeled estradiol; format: functional; outline: as §2
Rattus norvegicus [28] = organism: Rattus norvegicus; test: Percent injected dose per gram Muscle at 1 hr with unlabeled estradiol; format: functional; outline: as §2
Rattus norvegicus [29] = organism: Rattus norvegicus; test: Percent injected dose per gram Muscle at 3h; format: functional; outline: as §1
Rattus norvegicus [30] = organism: Rattus norvegicus; test: Percent injected dose per gram Muscle at 6 hr; format: functional; outline: as §1
Rattus norvegicus [31] = organism: Rattus norvegicus; test: Percent injected dose per gram Ovaries at 1 hr; format: functional; outline: as §2
Rattus norvegicus [32] = organism: Rattus norvegicus; test: Percent injected dose per gram Ovaries at 1 hr with unlabeled estradiol; format: functional; outline: as §2
Rattus norvegicus [33] = organism: Rattus norvegicus; test: Percent injected dose per gram Ovaries at 3h; format: functional; outline: as §1
Rattus norvegicus [34] = organism: Rattus norvegicus; test: Percent injected dose per gram Ovaries at 6 hr; format: functional; outline: as §1
Rattus norvegicus [35] = organism: Rattus norvegicus; test: Percent injected dose per gram Uterus at 1 hr; format: functional; outline: as §2
Rattus norvegicus [36] = organism: Rattus norvegicus; test: Percent injected dose per gram Uterus at 1 hr with unlabeled estradiol; format: functional; outline: as §2
[37] = Ovary/blood distribution ratio was determined in immature female rats at 6 hr; format: functional; outline: as §1
[38] = Ovary/blood distribution ratio was determined in immature female rats at 1 hr; format: functional; outline: as §2
[39] = Ovary/blood distribution ratio was determined in immature female rats at 1 hr with unlabeled estradiol; format: functional; outline: as §2
[40] = Ovary/blood distribution ratio was determined in immature female rats at 3h; format: functional; outline: as §1

## C[C@]12CC[C@@H]3c4ccc(O)cc4CC[C@H]3[C@@H]1C[C@@H](I)[C@@H]2O
Rattus norvegicus [1]
  Injected dose: 0.32%
Rattus norvegicus [2]
  Injected dose: 0.14%
Rattus norvegicus [3]
  Injected dose: 1.48%
Rattus norvegicus [4]
  Injected dose: 2.77%
Rattus norvegicus [5]
  Injected dose: 0.94%
Rattus norvegicus [6]
  Injected dose: 2.37%
Rattus norvegicus [7]
  Injected dose: 4.91%
Rattus norvegicus [8]
  Injected dose: 1.96%
Rattus norvegicus [9]
  Injected dose: 0.9%
Rattus norvegicus [10]
  Injected dose: 0.75%
Rattus norvegicus [11]
  Injected dose: 1.76%
Rattus norvegicus [12]
  Injected dose: 0.36%
Rattus norvegicus [13]
  Injected dose: 0.14%
Rattus norvegicus [14]
  Injected dose: 0.43%
Rattus norvegicus [15]
  Injected dose: 0.79%
Rattus norvegicus [16]
  Injected dose: 0.18%
Rattus norvegicus [17]
  Injected dose: 7.46%
Rattus norvegicus [18]
  Injected dose: 11.9%
Rattus norvegicus [19]
  Injected dose: 190.9%
Rattus norvegicus [20]
  Injected dose: 276.6%
Rattus norvegicus [21]
  Injected dose: 1.57%
Rattus norvegicus [22]
  Injected dose: 0.47%
Rattus norvegicus [23]
  Injected dose: 1.22%
Rattus norvegicus [24]
  Injected dose: 0.46%
Rattus norvegicus [25]
  Injected dose: 0.22%
Rattus norvegicus [26]
  Injected dose: 0.49%
Rattus norvegicus [27]
  Injected dose: 1.07%
Rattus norvegicus [28]
  Injected dose: 0.92%
Rattus norvegicus [29]
  Injected dose: 0.15%
Rattus norvegicus [30]
  Injected dose: 0.05%
Rattus norvegicus [31]
  Injected dose: 4.17%
Rattus norvegicus [32]
  Injected dose: 2.47%
Rattus norvegicus [33]
  Injected dose: 1.75%
Rattus norvegicus [34]
  Injected dose: 0.52%
Rattus norvegicus [35]
  Injected dose: 9.59%
Rattus norvegicus [36]
  Injected dose: 1.81%
[37]
  Ratio: 2.49
[38]
  Ratio: 3.02
[39]
  Ratio: 1.36
[40]
  Ratio: 2.03
